From PubChem BioAssay
MC4R barr agon: MC4R agonists recruiting beta-arrestin, primary screen, cell-based, luminescence, agonist arm of biased-ligand search. Melanocortin receptor 4 (Homo sapiens), P32245. U2OS MC4R beta-arrestin complementation; percent of melanotan II response, DMSO zero. activation, % at 8.9 µM. 360,000 tested, 0.98% active;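 active = activation above a per-plate cutoff, the mean activation of sample wells on that plate plus 3 SD, cut at about 8% in these data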
Target sequence (P32245 whole entry, looked up): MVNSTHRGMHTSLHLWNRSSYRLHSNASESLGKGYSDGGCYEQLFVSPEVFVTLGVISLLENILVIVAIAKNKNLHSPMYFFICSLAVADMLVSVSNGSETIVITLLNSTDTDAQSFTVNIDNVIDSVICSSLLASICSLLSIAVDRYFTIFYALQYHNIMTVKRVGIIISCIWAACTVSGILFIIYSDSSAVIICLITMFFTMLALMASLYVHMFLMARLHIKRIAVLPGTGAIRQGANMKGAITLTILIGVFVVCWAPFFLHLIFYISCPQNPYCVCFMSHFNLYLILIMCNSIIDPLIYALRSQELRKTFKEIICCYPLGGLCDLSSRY
EBI2 antag: EBI2 receptor antagonists, beta-arrestin recruitment, primary screen, cell-based, luminescence, 7a,25-OHC stimulation, uHTS; G-protein coupled receptor 183 (Homo sapiens), P32249; 7a,25-OHC stimulated; inhibition, % at 5 µM; 360,000 tested, 0.81% active; AID 651636, 2012; in the data active = inhibition above about 38%;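 note: enzyme fragment complementation signal reports receptor beta-arrestin coupling in cells; 0% = agonist plus DMSO wells and 100% = wells without agonist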
m5-HT2A agonist: mouse Htr2a agonists via beta-arrestin recruitment, primary screen, cell-based, luminescence; 5-hydroxytryptamine receptor 2A (Mus musculus), P35363; CHO-K1 mHTR2A beta-arrestin complementation; percent of 30 µM serotonin response; activation, % at 7.6 µM; 360,000 tested, 0.66% active; AID 624169, 2012;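 active = activation above a run cutoff, the mean activation of all tested compounds plus 3 SD, cut at about 14% in these data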;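 note: 0% = plate median of compound wells and 100% = 30 µM serotonin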
MC4R antagonist: MC4R antagonists of cAMP signaling, primary screen, cell-based, TR-FRET, antagonist arm of biased-ligand search; Melanocortin receptor 4 (Homo sapiens), P32245; MC4R-expressing cells, MTII-stimulated cAMP, LANCE TR-FRET; inhibition, % at 6.5 µM; 360,000 tested, 0.48% active;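 active = inhibition above its plate's cutoff, the mean of tested wells on that plate plus 3 SD, cut at about 29% in these data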;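 note: 0% = Melanotan II alone and 100% = Melanotan II plus saturating MCL0020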
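Material: human MC4R-expressing U2OS cells. Probe or stimulus: Melanotan II challenge. Dosing: 6.5 µM single dose. Times: 30-min compound, 1-h challenge, 1-h detection, room temperature. Technique: TR-FRET with Eu-cAMP and labeled anti-cAMP, 671 nm. Replication: singlicate.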
The depositor's hits bear a star; / = no result shown. A selection: hits, their analogues and other compounds. The true share with any hit is near 2.8%.

SMILES	MC4R barr agon	EBI2 antag	m5-HT2A agonist	MC4R antagonist
CN(C(=O)COC(=O)Cc1ccc(Br)cc1)c1c(N)n(Cc2ccccc2)c(=O)[nH]c1=O	1	-16	9	-8
O=C(Nc1ccccc1C(=O)Nc1ccccc1)c1cccs1	9.0*	1	0	10
Cn1cnnc1SCC(=O)Nc1ccc2nc(SCc3ccccc3Cl)sc2c1	0	-4	0	17
O=C(COC(=O)CCc1c[nH]c2ccccc12)Nc1ccc([N+](=O)[O-])cc1	8.6*	-5	-1	27
COc1cccc(-c2ccc3c(c2)O[C@@H](CN(C)C(=O)C2CCOCC2)[C@H](C)CN([C@H](C)CO)S3(=O)=O)c1	-1	0	-3	1
C=CC(=O)Nc1cccc(N(C)c2ccnc(Nc3ccc(N4CCN(C)CC4)cc3)n2)c1	-1	-2	-2	-1
CCOC(=O)C(Cc1c[nH]c2cc([N+](=O)[O-])ccc12)(NC(C)=O)C(=O)OCC	0	3	0	1
CC(C)c1ccc(C(=O)N2CCOCC2c2cc(C(=O)Nc3ccccc3)no2)cc1 (stereo not given)	1	-9	-4	-1
CC(C)Nc1ccc(Nc2ccnc3cc4ccccc4cc23)cc1	8.5*	24	-14	-12
O=C(COC(=O)c1ccc(F)cc1Cl)NC1CCCCCCC1	8.6*	0	7	11
O=C(c1ccco1)N1CCN(C(=S)Nc2ccccc2Cl)CC1	-3	0	15*	-1
Cc1c(Cc2ccccc2)sc(/N=C/c2c(O)ccc3ccccc23)c1C(N)=O	10*	0	2	-2
COC(=O)C1=C(C)N(Cc2ccccc2)C(=NCc2cccc(Cl)c2)N[C@H]1c1cccc(F)c1	13*	1	-5	9
CSc1ccccc1NC(=O)Nc1cccc2ccccc12	-1	-3	6	10
CCOc1ccc2oc(C(=O)N3CCN(Cc4ccccc4)CC3)c(C)c2c1	0	44*	-4	10
Cn1c(NCCc2ccncc2)nc2cc(-c3ccccc3)sc2c1=O	1	6	1	12
COCCNc1nc(Oc2cccc(NC(C)=O)c2)c2sc(-c3ccccc3)cc2n1	9.1*	23	2	23
O=C(c1ccccc1)N1N=C(c2cccs2)CC1c1ccccc1O (stereo not given)	8.4*	-9	11	-1
NC(=O)CSc1nc2scc(-c3ccc(Cl)cc3)c2c(=O)n1Cc1ccccc1	8.7*	36	-5	13
Nc1c(C(=O)NCc2ccc3c(c2)OCO3)nnn1CC(=O)Nc1ccc(Br)cc1	15*	-2	6	22
COc1cc(/C=N/NC(=O)CCn2c3ccccc3c3ccccc32)cc(OC)c1OC	7	-3	-1	-7
Cc1ccc(NC(=O)c2cc(S(=O)(=O)N3CCc4ccccc43)cn2C)cc1	2	22	2	12
Cc1ccc(Cn2c(-c3nonc3N)nc3ccccc32)cc1	5	-3	-5	-1
Cc1ccc(NC(=O)C2(C)CCN2C2Cc3ccccc3C2)cc1 (stereo not given)	8.4*	0	-1	4
CNC(=O)C[C@@H]1C(=O)N(C2CCCCC2)CC1(C)C	-2	-8	1	9
SMILES	MC4R barr agon	EBI2 antag	m5-HT2A agonist	MC4R antagonist
Cc1cccc(NS(=O)(=O)c2ccc(NC(=O)CN(c3cc([N+](=O)[O-])ccc3C)S(C)(=O)=O)cc2)c1	1	86*	-2	2
Cc1csc(NC(=O)c2ccc(OCC3CCCO3)cc2)n1 (stereo not given)	-1	-7	2	9
Cc1ccc(S(=O)(=O)c2c(N)n(/N=C/c3ccco3)c3nc4ccccc4nc23)cc1C	1	46*	5	5
O=C(NCCO)c1cccc(-c2cnc3c(Nc4cccc(OC(F)(F)C(F)F)c4)nccn23)c1	-1	40	1	6
Cc1ccc(C)c(C(C)NC(=S)NCc2ccc(F)cc2)c1 (stereo not given)	8.2*	-1	-6	-4
Cc1cc(Br)cn2c(Cc3ccsc3)c(-c3ccc(Cl)cc3)nc12	/	-1	2	/
CC(CCc1ccccc1)NC(=O)c1ccc(NC(=O)c2ccccc2)cc1 (stereo not given)	0	2	1	-5
CCOC(=O)Cc1csc(NC(=O)CSc2nc(=O)[nH]c3c2CCC3)n1	-2	2	6	17
CCCN1CCN(CCCNC(=O)CN2C(=O)COc3ccc(C(C)(C)C)cc32)CC1	0	9	1	15
O=C(CCC(=O)OCc1ccc(C(=O)Oc2ccc(Cl)cc2)cc1)Nc1ccccc1	9.6*	-10	-3	1
Cc1ccccc1N(C(=O)c1snc(C(N)=O)c1N)C(C(=O)NCc1ccccc1)c1ccc(O)cc1 (stereo not given)	2	6	-1	28
Cc1ccc(NC(=O)C(Cc2ccccc2)NC(=O)OCc2ccccc2)cc1C (stereo not given)	8.8*	-3	-3	11
O=C(N/N=C/c1cc(Cl)cc(Cl)c1O)c1ccncc1	-1	68*	-19	13
CC1Oc2ccc(C#N)cc2N(Cc2ccc(F)cc2)C1=O (stereo not given)	-1	-2	2	-2
O=C(c1ccc(COc2ccc(Cl)cc2)o1)N1N=C(C(F)F)CC1(O)C(F)F (stereo not given)	8.7*	-5	-1	-5
COc1cccc2sc(Nc3nc(-c4ccccn4)cs3)nc12	-3	86*	-8	-7
Cc1cc(NC(=O)CSc2nc3sc(C)c(C)c3c(=O)n2C2CCCC2)no1	8	1	17*	0
O=C(Nc1ccccc1F)c1ccc2nc(N3C(=O)CCC3=O)sc2c1	0	-7	4	33*
CSc1ccc(Cn2c(C)c(C(=O)NCc3cccc(Cl)c3)sc2=O)cc1	1	13	-3	-7
O=C(Oc1ccccc1/C=C\C(=O)c1cc2ccccc2o1)c1ccccc1	-1	48*	-3	3
CSc1nc2sc3c(c2c2nnnn12)CCCC3	8.3*	14	1	1
CCCC(C)NC(=O)CN1C(=O)c2cccc3cccc1c23 (stereo not given)	-2	-9	1	8
COc1cc(-c2cc(NC(C)=O)c3ncc(-c4ccccc4)n3c2)cc(OC)c1OC	4	4	2	24
CCN(CC)C(=O)C1=C(C)N(Cc2ccccc2)C(=O)C(CC(=O)NC2CCCC2)C1 (stereo not given)	1	-1	6	0
